From ChEMBL document CHEMBL3272266, “Dibenzotropone- and dibenzosuberonecarboxylic acids with bronchodilator activity” (J Med Chem, 1979)
Activity calls are given as the source filed them. No cut-off for these calls is given here.

Key:
Cavia porcellus [1] = assay: Bronchodilator activity in guinea pig assessed as protection against histamine aerosol-induced bronchoconstriction at 100 mg/kg, ip treated for 15 mins prior to histamine aerosol-challenge measured after 5 mins relative to control; assay type: functional; conditions: route intraperitoneal
Method in brief: (§1)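 Guinea pigs in groups of eight; a control group of eight is first confirmed to collapse. Compound given ip 15 min or orally 30 min before exposure to 0.04% aqueous histamine aerosol for 5 min. Percent protection = 100 × animals not collapsing during the 5-min exposure / total animals. Significance by chi-square with Yates correction against 66 control animals.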

[2] = Bronchodilator activity in guinea pig trachea assessed as relaxation of tracheal smooth muscle at 0.005 to 5 ug/ml after 15 mins relative to aminophylline; assay type: functional, Cavia porcellus
Method in brief: (§2)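 Guinea pig trachea cut into rings tied as a chain, in Krebs-Henseleit at 37 °C aerated with 5% CO2/95% O2, resting load 0.2–0.5 g, tone recorded isometrically after stabilization. Sodium salts in water, up to 5 µg/mL, 15-min exposure. Potency estimated against aminophylline by a three- or four-point assay from concentration–relaxation plots, one preparation per agent.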

Cavia porcellus [3] = assay: Bronchodilator activity in trachea and jugular vein cannulated guinea pig assessed as inhibition of histamine-induced response at 12.5 mg/kg, iv after 5 mins relative to control; assay type: functional
Method in brief: (§3)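 Cannulated guinea pigs given histamine phosphate 10 µg/kg iv in buffered saline. Test agent given 5 min later as the sodium salt in water via jugular cannula, one dose per animal, then histamine repeated 5 min after dosing. Percent inhibition = maximum pulmonary resistance after the agent versus before it.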

Cavia porcellus [4] = assay: Bronchodilator activity in trachea and jugular vein cannulated guinea pig assessed as inhibition of histamine-induced response at 6.25 mg/kg, iv after 5 mins relative to control; assay type: functional; method in brief: as §3
Cavia porcellus [5] = assay: Toxicity in trachea and jugular vein cannulated histamine-induced guinea pig assessed as severe airway constriction at 25 mg/kg, iv; assay type: organism-based; design: dose 25 mg/kg, route intravenous; conditions: in vivo
Method in brief: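 Guinea pigs cannulated in the jugular vein dosed iv with the sodium salt in water. Animals showing severe airway constriction after dosing were recorded and received no histamine challenge.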

Cavia porcellus [6] = assay: Bronchodilator activity in guinea pig assessed as protection against histamine aerosol-induced bronchoconstriction at 50 mg/kg, ip treated for 15 mins prior to histamine aerosol-challenge measured after 5 mins relative to control; assay type: functional; conditions: route intraperitoneal
[7] = Bronchodilator activity in guinea pig trachea assessed as relaxation of tracheal smooth muscle at 0.05 to 0.5 ug/ml after 15 mins relative to aminophylline; assay type: functional, Cavia porcellus; method in brief: as §2
Cavia porcellus [8] = assay: Bronchodilator activity in trachea and jugular vein cannulated guinea pig assessed as inhibition of histamine-induced response at 25 mg/kg, iv after 5 mins relative to control; assay type: functional; method in brief: as §3
Cavia porcellus [9] = assay: Bronchodilator activity in trachea and jugular vein cannulated guinea pig assessed as inhibition of histamine-induced response at 3.175 mg/kg, iv after 5 mins relative to control; assay type: functional; method in brief: as §3
Cavia porcellus [10] = assay: Bronchodilator activity in guinea pig assessed as protection against histamine aerosol-induced bronchoconstriction at 75 mg/kg, ip treated for 15 mins prior to histamine aerosol-challenge measured after 5 mins relative to control; assay type: functional; conditions: route intraperitoneal
[11] = (§4) Bronchodilator activity in guinea pig trachea assessed as relaxation of tracheal smooth muscle at 0.5 to 5 ug/ml after 15 mins relative to aminophylline; assay type: functional, Cavia porcellus; method in brief: as §2
Cavia porcellus [12] = assay: Bronchodilator activity in guinea pig assessed as protection against histamine aerosol-induced bronchoconstriction at 200 mg/kg, po treated for 30 mins prior to histamine aerosol-challenge measured after 5 mins; assay type: functional, organism-based; design: dose 200 mg/kg; method in brief: as §1
Cavia porcellus [13] = species: Cavia porcellus; assay: as §4; assay type: functional; method in brief: as §2
[14] = Bronchodilator activity in guinea pig trachea assessed as relaxation of tracheal smooth muscle at 0.125 to 0.5 ug/ml after 15 mins relative to aminophylline; assay type: functional, Cavia porcellus; method in brief: as §2
Cavia porcellus [15] = assay: Bronchodilator activity in guinea pig assessed as protection against histamine aerosol-induced bronchoconstriction at 90 mg/kg, ip treated for 15 mins prior to histamine aerosol-challenge measured after 5 mins relative to control; assay type: functional; conditions: route intraperitoneal; method in brief: as §1
Cavia porcellus [16] = assay: Bronchodilator activity in guinea pig assessed as protection against histamine aerosol-induced bronchoconstriction at 90 mg/kg, po treated for 30 mins prior to histamine aerosol-challenge measured after 5 mins; assay type: functional, organism-based; design: dose 90 mg/kg; method in brief: as §1

Row | Compound | Activity (Cavia porcellus [1]) | other results
1 | O=C(O)c1ccc2c(c1)CCc1ccc(Cl)cc1C2=O | 0% | 
2 | Cc1ccc2c(c1)C(=O)c1ccc(C(=O)O)cc1CC2 | 62.5% | 
3 | O=C(O)c1ccc2c(c1)CCc1cc(Br)ccc1C2=O | 25% | 
4 | Cc1ccc2c(c1)CCc1cc(C(=O)O)ccc1C2=O | 12.5% | 
5 | O=C([O-])c1ccc2c(c1)C(=O)c1cc(Cl)ccc1CC2.[Na+] |  | fold change (FC) [2]: 25
6 | O=C([O-])c1ccc2c(c1)CCc1ccc(Cl)cc1C2=O.[Na+] |  | inhibition in vivo at 12.5 mg/kg (Cavia porcellus [3]): 24%; inhibition in vivo at 6.25 mg/kg (Cavia porcellus [4]): 0%; Activity (Cavia porcellus [5]): Toxic
7 | Cc1cc(C)c2c(c1)C(=O)c1cc(C(=O)O)ccc1CC2 | 37.5% | 
8 | O=C(O)c1ccc2c(=O)c3cccc(F)c3ccc2c1 [listing 1 of 2 here] | 25% | 
9 | CC(C)c1ccc2c(c1)C(=O)c1cc(C(=O)O)ccc1CC2 | 25% | 
10 | CC(C)Oc1ccc2c(c1)C(=O)c1cc(C(=O)O)ccc1CC2 |  | Activity (Cavia porcellus [6]): 0%
11 | O=C(O)c1ccc2c(=O)c3ccccc3ccc2c1 | 0% | 
12 | O=C([O-])c1ccc2c(c1)C(=O)c1ccccc1CC2.[Na+] |  | fold change (FC) [7]: 7
13 | O=C(O)c1ccc2c(=O)c3cc(Cl)cc(Cl)c3ccc2c1 | 0% | 
14 | O=C(O)c1ccc2c(c1)CCc1c(F)cccc1C2=O | 75% | 
15 | O=C(O)c1ccc2c(c1)CCc1c(Cl)cc(Cl)cc1C2=O | 50% | 
16 | COc1ccc2c(c1)CCc1cc(C(=O)O)ccc1C2=O [listing 1 of 2 here] | 37.5% | 
17 | O=C(O)c1ccc2c(c1)C(=O)c1cccc(Br)c1CC2 | 0% | 
18 | Cc1cccc2c1CCc1cc(C(=O)O)ccc1C2=O [listing 1 of 2 here] |  | inhibition in vivo at 12.5 mg/kg (Cavia porcellus [3]): 0%; inhibition in vivo at 25 mg/kg (Cavia porcellus [8]): 0%; inhibition in vivo at 6.25 mg/kg (Cavia porcellus [4]): 0%; inhibition in vivo at 3.175 mg/kg (Cavia porcellus [9]): 0%
19 | COc1ccc2c(c1)C(=O)c1ccc(C(=O)O)cc1CC2 [listing 1 of 2 here] | 50% | 
20 | O=C(O)c1cccc2c(=O)c3ccccc3ccc12 | 12.5% | 
21 | CC(=O)c1ccc2c(c1)C(=O)c1cc(C(=O)O)ccc1CC2 | 62.5% | 
22 | Cn1c(=O)c2[nH]cnc2n(C)c1=O.Cn1c(=O)c2[nH]cnc2n(C)c1=O.NCCN [AMINOPHYLLINE] | 75% | Activity (Cavia porcellus [6]): 25%; Activity (Cavia porcellus [10]): 50%

Row | Compound | Activity (Cavia porcellus [1]) | other results
23 | Cc1ccc2c(c1)CCc1cc(C(=O)[O-])ccc1C2=O.[Na+] |  | inhibition in vivo at 12.5 mg/kg (Cavia porcellus [3]): 0%; Activity (Cavia porcellus [5]): Toxic
24 | CC(C)c1ccc2c(c1)C(=O)c1cc(C(=O)[O-])ccc1CC2.[Na+] |  | fold change (FC) [11]: 5
25 | O=C(O)c1ccc2c(=O)c3cccc(F)c3ccc2c1 [listing 2 of 2 here] |  | inhibition in vivo at 12.5 mg/kg (Cavia porcellus [3]): 22%; inhibition in vivo at 25 mg/kg (Cavia porcellus [8]): 43%
26 | CC(C)Oc1ccc2c(c1)C(=O)c1ccc(C(=O)O)cc1CC2 | 50% | 
27 | O=C(O)c1ccc2c(c1)CCc1c(Br)cccc1C2=O [listing 1 of 2 here] |  | inhibition in vivo at 12.5 mg/kg (Cavia porcellus [3]): 46%; inhibition in vivo at 25 mg/kg (Cavia porcellus [8]): 77%; inhibition in vivo at 6.25 mg/kg (Cavia porcellus [4]): 0%
28 | O=C(O)c1ccc2c(c1)C(=O)c1ccc(Cl)cc1CC2 | 25% | 
29 | O=C(O)c1ccc2c(c1)CCc1c(Cl)cccc1C2=O [listing 1 of 2 here] |  | Activity (Cavia porcellus [12]): inactive
30 | CC(C)Oc1ccc2ccc3ccc(C(=O)O)cc3c(=O)c2c1 | 62.5% | 
31 | O=C(O)c1ccc2c(c1)C(=O)c1cc(Cl)ccc1CC2 | 25% | 
32 | O=C(O)c1ccc2c(c1)C(=O)c1ccccc1CC2 | 0% | 
33 | O=C(O)c1ccc2c(c1)C(=O)c1cc(Br)ccc1CC2 | 62.5% | 
34 | O=C(O)c1ccc2ccc3ccccc3c(=O)c2c1 | 62.5% | 
35 | O=C(O)c1ccc2c(c1)CCc1ccccc1C2=O [listing 1 of 3 here] |  | Activity (Cavia porcellus [13]): inactive
36 | O=C(O)c1ccc2c(c1)CCc1ccc(Br)cc1C2=O | 50% | 
37 | O=C(O)c1ccc2c(=O)c3cccc(Br)c3ccc2c1 | 25% | 
38 | O=C(O)c1ccc2c(c1)C(=O)c1ccc(Br)cc1CC2 | 0% | 
39 | O=C([O-])c1ccc2c(c1)CCc1ccc(Br)cc1C2=O.[Na+] |  | fold change (FC) [11]: 7
40 | CC(C)c1ccc2c(c1)C(=O)c1ccc(C(=O)[O-])cc1CC2.[Na+] |  | fold change (FC) [14]: 10
41 | CC(C)c1ccc2c(c1)C(=O)c1ccc(C(=O)O)cc1CC2 | 62.5% | 
42 | O=C(O)c1cccc2c1CCc1ccccc1C2=O | 0% | 
43 | O=C(O)c1ccc2c(c1)CCc1c(Br)cccc1C2=O [listing 2 of 2 here] |  | Activity (Cavia porcellus [15]): 75%
44 | COc1ccc2c(c1)CCc1cc(C(=O)O)ccc1C2=O [listing 2 of 2 here] |  | inhibition in vivo at 25 mg/kg (Cavia porcellus [8]): 20%

Row | Compound | Activity (Cavia porcellus [1]) | other results
45 | CC(=O)c1ccc2c(c1)C(=O)c1cc(C(=O)[O-])ccc1CC2.[Na+] |  | fold change (FC) [7]: <1
46 | O=C([O-])c1ccc2c(c1)CCc1c(Cl)cc(Cl)cc1C2=O.[Na+] |  | inhibition in vivo at 12.5 mg/kg (Cavia porcellus [3]): 53%; Activity (Cavia porcellus [5]): Toxic
47 | N#Cc1ccc2c(c1)C(=O)c1cc(C(=O)[O-])ccc1CC2.[Na+] |  | fold change (FC) [7]: 5
48 | O=C(O)c1ccc2ccc3ccc(C(=O)O)cc3c(=O)c2c1 | 25% | 
49 | Cc1cccc2c1CCc1cc(C(=O)O)ccc1C2=O [listing 2 of 2 here] | 87.5% | 
50 | O=C(O)c1ccc2c(c1)CCc1ccccc1C2=O [listing 2 of 3 here] | 62.5% | 
51 | N#Cc1ccc2c(c1)CCc1ccc(C(=O)O)cc1C2=O | 12.5% | 
52 | O=C([O-])c1ccc2c(c1)C(=O)c1cc(Br)ccc1CC2.[Na+] |  | fold change (FC) [14]: 10; inhibition in vivo at 12.5 mg/kg (Cavia porcellus [3]): 0%; inhibition in vivo at 25 mg/kg (Cavia porcellus [8]): 61%
53 | CC(=O)c1ccc2c(c1)C(=O)c1ccc(C(=O)O)cc1CC2 | 25% | 
54 | COc1ccc2c(c1)C(=O)c1ccc(C(=O)O)cc1CC2 [listing 2 of 2 here] |  | inhibition in vivo at 12.5 mg/kg (Cavia porcellus [3]): 13%; inhibition in vivo at 25 mg/kg (Cavia porcellus [8]): 68%
55 | CC(C)c1cccc2c1CCc1cc(C(=O)O)ccc1C2=O | 25% | Activity (Cavia porcellus [16]): inactive
56 | O=C(O)c1ccc2c(c1)CCc1c(Cl)cccc1C2=O [listing 2 of 2 here] | 75% | 
57 | O=C(O)c1ccc2c(c1)CCc1ccccc1C2=O [listing 3 of 3 here] |  | inhibition in vivo at 12.5 mg/kg (Cavia porcellus [3]): 0%; inhibition in vivo at 25 mg/kg (Cavia porcellus [8]): 11%
58 | O=C(O)c1ccc2c(c1)C(=O)c1cc(O)ccc1CC2 | 12.5% | 
59 | COc1ccc2c(c1)C(=O)c1cc(C(=O)O)ccc1CC2 | 50% | 
60 | O=C(O)c1cc2ccccc2c(=O)c2ccccc12 | 0% | 
61 | O=C(O)c1ccc2ccc3ccc(Br)cc3c(=O)c2c1 | 12.5% | 
62 | CC(C)Oc1ccc2c(c1)C(=O)c1cc(C(=O)[O-])ccc1CC2.[Na+] |  | fold change (FC) [7]: 0.5
63 | O=C(O)c1ccc2ccc3ccc(Cl)cc3c(=O)c2c1 | 0% | 
64 | N#Cc1ccc2c(c1)C(=O)c1cc(C(=O)O)ccc1CC2 | 0% | 
65 | O=C([O-])c1ccc2c(c1)CCc1c(Cl)cccc1C2=O.[Na+] |  | inhibition in vivo at 12.5 mg/kg (Cavia porcellus [3]): 76%; Activity (Cavia porcellus [5]): Toxic
66 | CC(=O)c1ccc2ccc3ccc(C(=O)O)cc3c(=O)c2c1 | 37.5% | 
